Values belong to the compound of their own block, whether it stands above or below them. Active and inactive are the calls of the source. The rule behind the calls is not given here.
Assays:
Cerebral cortex neuron [1] = test: Inhibition of SOD1 G93A mutant-induced protein aggregation in MG132-treated rat primary cortical neurons assessed as decrease in cell death at 10 uM incubated for 24 hrs prior to MG132 treatment measured after 48 hrs by Calcein-AM staining method; format: cell-based
Mus musculus [2] = test: Increase in life span of transgenic mouse expressing human SOD1 G93A mutant at 22 mg/kg; format: functional
Cerebral cortex neuron [3] = test: Inhibition of SOD1 G93A mutant-induced protein aggregation in MG132-treated rat primary cortical neurons assessed as decrease in cell death up to 100 uM incubated for 24 hrs prior to MG132 treatment measured after 48 hrs by Calcein-AM staining method; format: cell-based
[4] = Inhibition of SOD1 G93A mutant-induced protein aggregation in MG132-treated rat PC12 cells assessed as decrease in cell death incubated for 24 hrs prior to MG132 treatment measured after 48 hrs by Calcein-AM staining method; format: cell-based; conditions: PC-12
[5] = Intrinsic clearance in human liver microsomes at 1 uM after 1 hr in absence of NADPH; format: ADME, Microsome; conditions: read-out: CLH
Procedure, shortened: (§1)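 Human or mouse liver microsomes; test compound at 1 μM, incubated at 37 °C for 1 h with and without NADPH. Intrinsic clearance given in mL/min/kg and half-life in min.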

Liver [6] = test: Half life in mouse liver microsomes at 1 uM after 1 hr in presence of NADPH; format: ADME, Microsome; procedure, shortened: as §1
[7] = Toxicity in mouse administered BID; format: organism-based; conditions: in vivo
Procedure, shortened: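 Tolerable dose range found in wild-type mice by escalating the dose given b.i.d.; maximum tolerated dose taken as the read-out.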

Liver microsomes [8] = test: Drug metabolism in rat liver microsomes at 10 uM after 1 hr by LC-PDA-MS/MS analysis; format: ADME, Microsome
Liver microsomes [9] = test: Half life in human liver microsomes at 1 uM after 1 hr in absence of NADPH; format: ADME, Microsome; procedure, shortened: as §1
Cerebral cortex neuron [10] = test: Inhibition of SOD1 G93A mutant-induced protein aggregation in MG132-treated rat primary cortical neurons assessed as decrease in cell death at 3 uM incubated for 24 hrs prior to MG132 treatment measured after 48 hrs by Calcein-AM staining method; format: cell-based
Mus musculus [11] = test: Increase in life span of transgenic mouse expressing human SOD1 G93A mutant assessed as survival at 10 mg/kg administered QD until death (reference value: 125.7+/-4.3 days); format: functional
Procedure, shortened: (§2)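 Transgenic mice expressing human G93A mutant SOD1, cohorts matched for age (±3 days) and "f" generation, drawn from multiple litters. Dosed 10, 20 or 30 mg/kg once daily from 6 weeks of age until end of life; untreated G93A mice served as controls. Survival read out by Kaplan-Meier plot and reported as mean ± value in days, with p values.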

Mus musculus [12] = test: Increase in life span of transgenic mouse expressing human SOD1 G93A mutant assessed as survival at 30 mg/kg administered QD until death (reference value: 125.7+/-4.3 days); format: functional; procedure, shortened: as §2
[13] = Aqueous solubility of the compound in DMSO after 1 hr by spectrophotometry; format: physicochemical
Procedure, shortened: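 Aqueous solubility: DMSO stock diluted into PBS to a final 1% DMSO. The limit was taken as the highest concentration showing no precipitation.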

[14] = Drug uptake in brain at 500 mg/kg, ip; format: ADME, organism-based; parameters: dose 500 mg/kg, route intraperitoneal; conditions: in vivo, read-out: Drug uptake
Procedure, shortened: (§3)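 Single i.p. dose of 500 mg/kg in mice. Blood and brain levels were sampled over time to find the maximum level and Tmax.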

Liver [15] = test: Half life in mouse liver microsomes at 1 uM after 1 hr in absence of NADPH; format: ADME, Microsome; procedure, shortened: as §1
[16] = Apparent permeability of the compound from apical to basal side of human Caco2 cells at 50 uM after 2 hrs; format: ADME, cell-based; conditions: Caco-2
[17] = Tmax in brain at 500 mg/kg, ip; format: ADME, organism-based; parameters: dose 500 mg/kg, route intraperitoneal
Procedure, shortened: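 Compound given as a single intraperitoneal dose of 500 mg/kg. Levels were followed over time in both blood and brain. Tmax is the time at which the brain concentration peaked.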

[18] = Drug uptake in blood at 500 mg/kg, ip at 12 hrs; format: ADME, organism-based; parameters: dose 500 mg/kg, route intraperitoneal; conditions: read-out: Drug uptake; procedure, shortened: as §3
[19] = Half life in plasma; format: ADME, cell-free
Caco-2 = test: Efflux ratio of apparent permeability from basal to apical to apical to basal side of human Caco2 cells at 50 uM after 2 hrs; format: ADME, cell-based; conditions: caco-2, 2 h
Mus musculus [20] = test: Increase in life span of transgenic mouse expressing human SOD1 G93A mutant at 20 mg/kg administered QD until death relative to untreated-control; format: functional; procedure, shortened: as §2
[21] = Apparent permeability of the compound from basal to apical side of human Caco2 cells at 50 uM after 2 hrs; format: ADME, cell-based; conditions: Caco-2
[22] = Half life in blood at 500 mg/kg, ip; format: ADME, organism-based; parameters: dose 500 mg/kg, route intraperitoneal
Procedure, shortened: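 Compound given i.p. at 500 mg/kg. Concentrations were measured in blood, with brain levels sampled in the same study. The half-life was taken from the blood time course.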

Liver microsomes [23] = test: Half life in human liver microsomes at 1 uM after 1 hr in presence of NADPH; format: ADME, Microsome; procedure, shortened: as §1

SMILES: O=c1cc(COc2cc(Cl)cc(Cl)c2)[nH][nH]1
- inhibition (Cerebral cortex neuron [1]): Active

SMILES: Nc1nc2ccc(OC(F)(F)F)cc2s1 [RILUZOLE]
- survival at 22 mg/kg (Mus musculus [2]): 10%

SMILES: O=C1CC(=O)CC(c2cc(C(F)(F)F)cc(C(F)(F)F)c2)C1
- inhibition (Cerebral cortex neuron [3]): inactive
- EC50 [4]: 700 nM

SMILES: C[C@@H](Oc1cc(C(F)(F)F)cc(C(F)(F)F)c1)C1CC(=O)CC(=O)C1
- inhibition (Cerebral cortex neuron [3]): Active
- EC50 [4]: 1300 nM

SMILES: CC(Oc1cc(C(F)(F)F)cc(C(F)(F)F)c1)C1CC(=O)CC(=O)C1 (racemic)
- inhibition (Cerebral cortex neuron [3]): Active
- EC50 [4]: 700 nM

SMILES: O=C1CC(=O)CC([C@H]2C[C@@H]2c2cc(C(F)(F)F)cc(C(F)(F)F)c2)C1
- inhibition (Cerebral cortex neuron [3]): Active
- EC50 [4]: 1390 nM

SMILES: O=C1CC(=O)CC(C2CC2c2cc(C(F)(F)F)cc(C(F)(F)F)c2)C1 (racemic)
- inhibition (Cerebral cortex neuron [3]): Active
- EC50 [4]: 1000 nM

SMILES: C[C@H](Oc1cc(C(F)(F)F)cc(C(F)(F)F)c1)C1CC(=O)CC(=O)C1
- inhibition (Cerebral cortex neuron [3]): Active
- CLint scaled at 1 µM [5]: 10 mL/min/kg
- t1/2 (Liver [6]): 0.867 h
- MTD [7]: 1280 mg/kg
- Drug metabolism (Liver microsomes [8]): Active
- t1/2 (Liver microsomes [9]): > 3 h
- inhibition (Cerebral cortex neuron [10]): > 90%
- Survival (Mus musculus [11]): 139.2 days
- EC50 [4]: 300 nM
- Survival (Mus musculus [12]): 127.9 days
- solubility [13]: >= 100 uM
- concentration [14]: 8.3 µM
- t1/2 (Liver [15]): 0.867 h
- Papp A→B at 2 h, 50 µM [16]: 24.1 ×10⁻⁶ cm/s
- Tmax [17]: 12 h
- concentration at 12 h [18]: 245 µM
- t1/2 [19]: > 1 h
- Ratio (Caco-2): 0.1
- survival at 20 mg/kg (Mus musculus [20]): 13%
- Papp B→A at 2 h, 50 µM [21]: 1.5 ×10⁻⁶ cm/s
- half-life [22]: 12 h

- CLint scaled at 1 µM [5]: 12 mL/min/kg
- t1/2 (Liver [6]): 0.467 h
- t1/2 (Liver microsomes [9]): > 3 h
- solubility [13]: >= 100 uM
- t1/2 (Liver [15]): 0.617 h
- Papp A→B at 2 h, 50 µM [16]: 21.7 ×10⁻⁶ cm/s
- t1/2 (Liver microsomes [23]): 0.817 h
- t1/2 [19]: 1.18 h
- Ratio (Caco-2): 0.1
- Papp B→A at 2 h, 50 µM [21]: 1.1 ×10⁻⁶ cm/s
SMILES: O=C1CC(=O)CC([C@@H]2C[C@H]2c2cc(C(F)(F)F)cc(C(F)(F)F)c2)C1
- inhibition (Cerebral cortex neuron [3]): Active
- EC50 [4]: 800 nM

Reference: ChEMBL document CHEMBL2086384, “Chiral cyclohexane 1,3-diones as inhibitors of mutant SOD1-dependent protein aggregation for the treatment of ALS” (ACS Med Chem Lett, 2012)
